These results are taken from ChEMBL document CHEMBL4825703, “Investigation of 3-sulfamoyl coumarins against cancer-related IX and XII isoforms of human carbonic anhydrase as well as cancer cells leads to the discovery of 2-oxo-2H-benzo[h]chromene-3-sulfonamide - A new caspase-activating proapoptotic agent” (Eur J Med Chem, 2021).

One data set deals with Carbonic anhydrase 9 (Homo sapiens, UniProt Q16790). Put plainly: Inhibition of human carbonic anhydrase 9 assessed as inhibition constant incubated for 15 mins prior to testing by phenol red based stopped-flow CO2 hydration assay.
Data set [1] deals with U-87 MG. Put plainly: Antiproliferative activity against human U-87 MG cells assessed as cell growth inhibition at 30 to 100 uM measured after 24 hrs under CoCl2-induced hypoxic condition by MTT assay. Format: functional, cell-based. Conditions: U-87MG ATCC, dose 30-100 µM. In general terms: Formazan colour is commonly taken as a measure of viable cells.
Data set [2] has as its system hTERT-BJ. Description: Cytotoxicity against human TERT-Bj-5ta cells assessed as reduction in cell viability at 300 uM measured after 24 hrs under CoCl2- induced hypoxic condition by MTT assay relative to control. Type of data set: cell-based.
Data set [3] concerns RT-4. Put plainly: Antiproliferative activity against human RT-4 cells assessed as cell survival rate at 100 uM measured after 24 hrs under CoCl2-induced hypoxic condition by MTT assay relative to control. Format: functional. The settings on record: read-out: Survival. Summed up:
(§1)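 MTT end-point assay. MTT (5 mg/mL in PBS) added for 4 h, formazan dissolved in DMSO, absorbance read at 560 nm. Viability given as % of untreated control (100%); mean ± SEM of three experiments.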

Data set [4] relates to A-431. Description: Antiproliferative activity against human A-431 cells assessed as reduction in cell viability measured after 72 hrs by MTT assay. The settings on record: A-431, 72 h.
The nature of data set [5]: Antiproliferative activity against human WI-26 AV4 cells assessed as reduction in cell viability measured after 24 hrs by MTT assay. Conditions: WI-26 AV4, 24 h.
For data set [6], the system named is A-431. Description: Antiproliferative activity against human A-431 cells assessed as cell survival rate at 300 uM measured after 24 hrs under CoCl2-induced hypoxic condition by MTT assay relative to control. Format: functional. Conditions: read-out: Survival. Summed up:
as §1

The subject of data set [7] is A-431. Put plainly: Antiproliferative activity against human A-431 cells assessed as reduction in cell viability measured after 24 hrs by MTT assay. Conditions: A-431, 24 h.
The subject of data set [8] is A-431. Description: Antiproliferative activity against human A-431 cells assessed as cell survival rate at 100 uM measured after 24 hrs under CoCl2-induced hypoxic condition by MTT assay relative to control. Type of data set: functional. Conditions: read-out: Survival. In short, it runs like this:
as §1

Data set [9] concerns RT-4. Put plainly: Antiproliferative activity against human RT-4 cells assessed as cell survival rate at 300 uM measured after 24 hrs under CoCl2-induced hypoxic condition by MTT assay relative to control. Type of data set: functional. Conditions: read-out: Survival. Summed up: as §1
Data set [10] relates to U-87 MG. Put plainly: Antiproliferative activity against human U-87 MG cells assessed as cell survival rate at 300 uM measured after 24 hrs under CoCl2-induced hypoxic condition by MTT assay relative to control. Type of data set: functional, U-87MG ATCC. Conditions: read-out: Survival. In short, it runs like this:
as §1

Data set [11] can be described thus: Antiproliferative activity against human WI-26 AV4 cells assessed as reduction in cell viability measured after 72 hrs by MTT assay. The settings on record: WI26VA4, 72 h.
In data set [12] the test system is A-431. Description: Antiproliferative activity against human A-431 cells assessed as reduction in cell viability measured after 48 hrs by MTT assay. Conditions: A-431, 48 h.
Data set [13] is described as follows: Antiproliferative activity against human WI-26 AV4 cells assessed as reduction in cell viability measured after 48 hrs by MTT assay. The settings on record: WI-26 AV4, 48 h.
Data set [14] has as its system hTERT-BJ. Description: Cytotoxicity against human TERT-Bj-5ta cells assessed as reduction in cell viability at measured after 24 hrs under CoCl2- induced hypoxic condition by MTT assay. Format: cell-based.

The structures appear in SMILES notation. Active and inactive are the calls of the source. The calls are words filed in the database; no cut-off is given here.

Take `COc1ccc2cc(S(N)(=O)=O)c(=O)oc2c1`: at Carbonic anhydrase 9, the Ki (usually a measure of affinity in units of concentration, obtained from inhibition or displacement) was found to be 40.5 nM. Also, the “growth inhibition (GI)” value with U-87 MG [1] is “inactive”.
As to `COc1cccc2cc(S(N)(=O)=O)c(=O)oc12`, the Ki at Carbonic anhydrase 9 worked out at 87.9 nM. In addition, in the data set with U-87 MG [1], the “growth inhibition (GI)” value is “inactive”.
Turning to `COc1ccc2oc(=O)c(S(N)(=O)=O)cc2c1`, the Ki at Carbonic anhydrase 9 amounted to 58.1 nM. Moreover, the Activity in the data set on hTERT-BJ [2] stood at 70.97%. For the same molecule, the “growth inhibition (GI)” value in the data set on U-87 MG [1] is “inactive”.
Take `COc1cccc2oc(=O)c(S(N)(=O)=O)cc12`: the Ki on Carbonic anhydrase 9 worked out at 2980 nM. Moreover, in the data set on U-87 MG [1], the “growth inhibition (GI)” value is “inactive”.
As to `NS(=O)(=O)c1cc2cc(Cl)cc(Cl)c2oc1=O`, the viability at 100 µM in the data set with RT-4 [3] was determined as 43.5%; in the data set with A-431 [8] it was 38.8%. The half-maximal inhibitory concentration (IC50) – broadly, the concentration that gives 50% inhibition – in the data set on A-431 [4] stood at 35.2 µM; in data set [5], 74 µM; in the data set on A-431 [7] it was 26.9 µM; in [11], 14.3 µM; in the data set with A-431 [12], 20.3 µM; in data set [13] it was 9.54 µM. Also, the viability at 300 µM came out at 2.84% with A-431 [6], 15.1% with RT-4 [9] and 54.1% in the data set on U-87 MG [10]. Moreover, the Ki on Carbonic anhydrase 9 turned out to be 518 nM. The “growth inhibition (GI)” value in the data set with U-87 MG [1] is “inactive”. In the data set with hTERT-BJ [14], the Activity result is recorded as “Non-Toxic”.
As to `NS(=O)(=O)c1cc2cc(F)ccc2oc1=O`, the inhibition constant Ki at Carbonic anhydrase 9 amounted to 32.6 nM. In addition, the “growth inhibition (GI)” value with U-87 MG [1] is “inactive”.
As to `CCOc1cccc2cc(S(N)(=O)=O)c(=O)oc12`, the Ki on Carbonic anhydrase 9 was determined as 51.5 nM. In addition, the Activity with hTERT-BJ [2] stood at 55.97%. Moreover, the “growth inhibition (GI)” value in the data set with U-87 MG [1] is “inactive”.
With `Cc1cc(C)c2cc(S(N)(=O)=O)c(=O)oc2c1`, the inhibition constant (Ki) at Carbonic anhydrase 9 came to 825 nM. Moreover, in the data set with U-87 MG [1], the “growth inhibition (GI)” value was “inactive”.
